# Experimental data from ChEMBL document CHEMBL2176995, “An oral sphingosine 1-phosphate receptor 1 (S1P(1)) antagonist prodrug with efficacy in vivo: discovery, synthesis, and evaluation” (J Med Chem, 2012).
# Active and inactive are the calls of the source. No cut-off for these calls is given here.
# Tests used:
# [1] = molecular target: T1, Sphingosine 1-phosphate receptor 1 (Homo sapiens, UniProt P21453); assay: Antagonist activity at human S1P1R receptor expressed in CHO cell membranes by [35S]GTPgamma binding assay; format: functional
# Summary of the method: (§1)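 Membranes from CHO clones stably expressing human S1P1 (1−5 μg/well), with S1P2–S1P5 handled comparably. Compound preincubated 15 min, then S1P (4 nM final) and GTPγ³⁵S (0.2 nM final) added. Shaken 120 min at room temperature, then SPA counting. Eight concentrations in duplicate; IC₅₀ from curve fit, mean of ≥3 determinations ± SEM.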
# [2] = test system: Rattus norvegicus; assay: Reduction in peripheral blood lymphocytes in Lewis rat assessed as remaining circulating lymphocytes level at 100 mg/kg, po administered as single dose measured 14 hrs post dose by automated hematology analyzer; format: functional
# Summary of the method: (§2)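 Male Lewis rats receive a single oral dose of compound or vehicle, freshly made in 30% PEG200/buffer. Blood (<200 μL) is drawn by sublingual puncture under isoflurane 5% v/v at baseline and later time points. Lymphocytes are counted on an automated hematology analyzer, and each animal's change is expressed as percent of its own pre-treatment baseline.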
# [3] = Solubility in pH 6.8 buffer; format: physicochemical
# [4] = test system: Rattus norvegicus; assay: Reduction in peripheral blood lymphocytes in Lewis rat assessed as remaining circulating lymphocytes level at 100 mg/kg, po administered as single dose measured 8 hrs post dose by automated hematology analyzer; format: functional; summary of the method: as §2
# [5] = test system: Rattus norvegicus; assay: Increase in allograft survival in stringent Dark Agouti to Lewis rat heterotopic vascular heart allotransplantation model assessed as allograft mean survival time at 10 mg/kg, po bid (reference value: 6 days); format: functional
# Summary of the method: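 Hearts from DA donors were transplanted into Lewis recipients, with dosing starting 3 days pre-transplant. The PKC inhibitor was given po b.i.d., mixed in D-glucose and dissolved in PEG400, distilled water and 0.1 M aqueous HCl. Vehicle controls were dosed po b.i.d. Endpoint was graft survival to rejection or predefined termination, reported as median days. Histology used H&E and trichrome with acute rejection scoring.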
# [6] = test system: Rattus norvegicus; assay: Reduction in peripheral blood lymphocytes in Lewis rat assessed as remaining circulating lymphocytes level at 30 mg/kg, po administered as single dose measured 24 hrs post dose by automated hematology analyzer; format: functional; summary of the method: as §2
# [7] = test system: Rattus norvegicus; assay: Reduction in peripheral blood lymphocytes in Lewis rat assessed as remaining circulating lymphocytes level at 30 mg/kg, po administered as single dose measured 14 hrs post dose by automated hematology analyzer; format: functional; summary of the method: as §2
# [8] = molecular target: T2, Sphingosine 1-phosphate receptor 5 (Homo sapiens, UniProt Q9H228); assay: Agonist activity at human S1P5R receptor expressed in CHO cell membranes by [35S]GTPgamma binding assay; format: functional
# [9] = molecular target: T3, Sphingosine 1-phosphate receptor 4 (Homo sapiens, UniProt O95977); assay: Agonist activity at human S1P4R receptor expressed in CHO cell membranes by [35S]GTPgamma binding assay; format: functional
# T3 sequence (O95977 whole entry): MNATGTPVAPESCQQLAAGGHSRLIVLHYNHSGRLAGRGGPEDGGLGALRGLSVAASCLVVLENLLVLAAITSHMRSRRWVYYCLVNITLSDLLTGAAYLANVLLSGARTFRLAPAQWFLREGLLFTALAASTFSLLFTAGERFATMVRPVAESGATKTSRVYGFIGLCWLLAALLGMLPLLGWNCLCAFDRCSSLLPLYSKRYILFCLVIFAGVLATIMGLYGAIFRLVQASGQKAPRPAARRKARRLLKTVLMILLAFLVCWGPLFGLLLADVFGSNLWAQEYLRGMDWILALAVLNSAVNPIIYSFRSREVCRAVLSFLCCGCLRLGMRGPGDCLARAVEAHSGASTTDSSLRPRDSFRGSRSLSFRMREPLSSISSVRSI
# [10] = molecular target: T4, Sphingosine 1-phosphate receptor 3 (Homo sapiens, UniProt Q99500); assay: Agonist activity at human S1P3R receptor expressed in CHO cell membranes by [35S]GTPgamma binding assay; format: functional
# [11] = molecular target: T5, Sphingosine 1-phosphate receptor 2 (Homo sapiens, UniProt O95136); assay: Agonist activity at human S1P2R receptor expressed in CHO cell membranes by [35S]GTPgamma binding assay; format: functional
# [12] = molecular target: T1, Sphingosine 1-phosphate receptor 1; assay: Agonist activity at human S1P1R receptor expressed in CHO cell membranes by [35S]GTPgamma binding assay; format: functional
# [13] = molecular target: T2, Sphingosine 1-phosphate receptor 5; assay: Antagonist activity at human S1P5R receptor expressed in CHO cell membranes by [35S]GTPgamma binding assay; format: functional; summary of the method: as §1
# [14] = molecular target: T3, Sphingosine 1-phosphate receptor 4; assay: Antagonist activity at human S1P4R receptor expressed in CHO cell membranes by [35S]GTPgamma binding assay; format: functional; summary of the method: as §1
# [15] = molecular target: T4, Sphingosine 1-phosphate receptor 3; assay: Antagonist activity at human S1P3R receptor expressed in CHO cell membranes by [35S]GTPgamma binding assay; format: functional; summary of the method: as §1
# [16] = molecular target: T5, Sphingosine 1-phosphate receptor 2; assay: Antagonist activity at human S1P2R receptor expressed in CHO cell membranes by [35S]GTPgamma binding assay; format: functional; summary of the method: as §1
# [17] = molecular target: T1, Sphingosine 1-phosphate receptor 1; assay: Competitive binding affinity to human S1P1R receptor expressed in CHO cell membranes by Schild plot analysis
# [18] = test system: Rattus norvegicus; assay: Increase in allograft survival in stringent Dark Agouti to Lewis rat heterotopic vascular heart allotransplantation model assessed as allograft mean survival time at 0.1 mg/kg, po qd co-treated with 0.3 mg/kg, qd everolimus; format: functional
# [19] = test system: Rattus norvegicus; assay: Increase in allograft survival in stringent Dark Agouti to Lewis rat heterotopic vascular heart allotransplantation model assessed as allograft mean survival time at 0.1 mg/kg, po qd co-treated with 10 mg/kg, po bid sotrastaurin; format: functional
# [20] = test system: Rattus norvegicus; assay: Reduction in peripheral blood lymphocytes in Lewis rat assessed as remaining circulating lymphocytes level at 100 mg/kg, po administered as single dose measured 24 hrs post dose by automated hematology analyzer; format: functional; summary of the method: as §2
# [21] = test system: Rattus norvegicus; assay: Increase in allograft survival in stringent Dark Agouti to Lewis rat heterotopic vascular heart allotransplantation model assessed as allograft mean survival time at 0.3 mg/kg, po qd (reference value: 6 days); format: functional
# [22] = test system: Rattus norvegicus; assay: Reduction in peripheral blood lymphocytes in Lewis rat assessed as remaining circulating lymphocytes level at 100 mg/kg, po administered as single dose measured 14 to 48 hrs post dose by automated hematology analyzer
# [23] = test system: Rattus norvegicus; assay: Reduction in peripheral blood lymphocytes in Lewis rat assessed as remaining circulating lymphocytes level at 100 mg/kg, po administered as single dose measured 12 hrs post dose by automated hematology analyzer; format: functional; summary of the method: as §2
# T1 sequence (P21453 whole entry): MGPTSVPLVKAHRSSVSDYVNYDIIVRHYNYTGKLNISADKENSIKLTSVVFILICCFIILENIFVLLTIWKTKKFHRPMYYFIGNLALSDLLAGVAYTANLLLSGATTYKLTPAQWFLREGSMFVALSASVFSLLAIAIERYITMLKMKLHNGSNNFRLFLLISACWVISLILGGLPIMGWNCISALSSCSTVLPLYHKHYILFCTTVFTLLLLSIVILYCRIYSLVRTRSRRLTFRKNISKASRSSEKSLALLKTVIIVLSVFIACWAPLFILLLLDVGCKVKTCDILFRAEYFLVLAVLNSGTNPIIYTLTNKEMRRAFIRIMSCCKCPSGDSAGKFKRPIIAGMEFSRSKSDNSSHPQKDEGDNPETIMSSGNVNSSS
# T4 sequence (Q99500 whole entry): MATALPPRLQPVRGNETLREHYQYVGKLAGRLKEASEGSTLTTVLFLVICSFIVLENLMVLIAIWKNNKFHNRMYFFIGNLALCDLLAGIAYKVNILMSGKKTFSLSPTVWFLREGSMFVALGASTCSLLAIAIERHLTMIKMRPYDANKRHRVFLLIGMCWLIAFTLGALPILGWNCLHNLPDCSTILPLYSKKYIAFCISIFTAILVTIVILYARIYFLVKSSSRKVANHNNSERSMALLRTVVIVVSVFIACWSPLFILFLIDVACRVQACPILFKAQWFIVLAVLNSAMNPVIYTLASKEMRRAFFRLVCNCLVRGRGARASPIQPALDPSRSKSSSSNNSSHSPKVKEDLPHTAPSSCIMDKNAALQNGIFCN
# T5 sequence (O95136 whole entry): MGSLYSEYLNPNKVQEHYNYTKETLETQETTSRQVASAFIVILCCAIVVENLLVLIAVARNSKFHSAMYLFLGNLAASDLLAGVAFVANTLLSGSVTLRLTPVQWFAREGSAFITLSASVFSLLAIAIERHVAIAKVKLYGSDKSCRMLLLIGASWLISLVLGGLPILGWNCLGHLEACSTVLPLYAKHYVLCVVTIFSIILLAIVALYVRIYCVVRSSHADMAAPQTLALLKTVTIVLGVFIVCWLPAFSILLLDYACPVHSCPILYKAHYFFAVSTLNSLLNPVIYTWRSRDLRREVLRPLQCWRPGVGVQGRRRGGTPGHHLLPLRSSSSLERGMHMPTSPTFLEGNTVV
# T2 sequence (Q9H228 whole entry): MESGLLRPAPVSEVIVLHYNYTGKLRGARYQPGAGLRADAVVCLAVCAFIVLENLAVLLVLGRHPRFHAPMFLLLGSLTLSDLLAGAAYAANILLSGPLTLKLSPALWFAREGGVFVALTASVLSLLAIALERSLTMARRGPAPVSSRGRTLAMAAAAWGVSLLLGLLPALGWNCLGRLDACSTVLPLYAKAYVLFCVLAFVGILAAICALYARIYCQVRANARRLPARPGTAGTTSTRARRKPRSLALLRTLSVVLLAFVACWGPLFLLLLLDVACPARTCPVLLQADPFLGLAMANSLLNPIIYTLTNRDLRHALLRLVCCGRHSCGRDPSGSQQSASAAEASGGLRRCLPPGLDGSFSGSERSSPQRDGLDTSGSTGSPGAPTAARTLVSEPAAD
smiles,measurement,setting,value
Cc1cc(S(=O)(=O)Nc2cccc(-c3cc(C)c(C(=O)N(C)[C@@H](CN(C)C)C(=O)O)c(C)c3)c2)c(C)cc1Cl,IC50,[1],8.4 nM
COC(=O)[C@H](CCN)NC(=O)c1c(C)cc(-c2cccc(NS(=O)(=O)c3cc(C)c(Cl)cc3C)c2)cc1C,Activity,[2],76%
COC(=O)[C@H](C)N(C)C(=O)c1c(C)cc(-c2cccc(NS(=O)(=O)c3cc(C)c(Cl)cc3C)c2)cc1C,Activity,[2],21%
same,solubility,[3],< 4 µM
Cc1cc(S(=O)(=O)Nc2cccc(-c3cc(C)c(C(=O)N[C@@H](C)C(=O)O)c(C)c3)c2)c(C)cc1Cl,Activity,[4],20%
same,IC50,[1],2.6 nM
COC(=O)[C@H](C)NC(=O)c1c(C)cc(-c2cccc(NS(=O)(=O)c3cc(C)c(Cl)cc3C)c2)cc1C,Activity,[2],24%
CN1CCN(c2nc(C3=C(c4c[nH]c5ccccc45)C(=O)NC3=O)c3ccccc3n2)CC1 [SOTRASTAURIN],MST,[5],7 days
Cc1cc(S(=O)(=O)Nc2cccc(-c3cc(C)c(C(=O)N(C)[C@@H](C)C(=O)OCCN(C)C)c(C)c3)c2)c(C)cc1Cl,solubility,[3],15 µM
same,Activity,[6],49%
same,Activity,[7],25%
CCOC(=O)[C@H](CCN(C)C)N(C)C(=O)c1c(C)cc(-c2cccc(NS(=O)(=O)c3cc(C)c(Cl)cc3C)c2)cc1C,solubility,[3],< 4 µM
same,Activity,[6],48%
same,Activity,[7],28%
COC(=O)[C@H](CN(C)C)N(C)C(=O)c1c(C)cc(-c2cccc(NS(=O)(=O)c3cc(C)c(Cl)cc3C)c2)cc1C,Activity,[2],37%
same,solubility,[3],< 4 µM
Cc1cc(S(=O)(=O)Nc2cccc(-c3cc(C)c(C(=O)N(C)[C@@H](CCN(C)C)C(=O)O)c(C)c3)c2)c(C)cc1Cl,IC50,[1],3.4 nM
same,EC50,[8],> 10000 nM
same,EC50,[9],1200 nM
same,EC50,[10],> 10000 nM
same,EC50,[11],> 10000 nM
same,EC50,[12],> 10000 nM
same,IC50,[13],978 nM
same,IC50,[14],> 10000 nM
same,IC50,[15],802 nM
same,IC50,[16],> 10000 nM
same,Kd,[17],0.67 nM
Cc1cc(S(=O)(=O)Nc2cccc(-c3cc(C)c(C(=O)N[C@@H](CCN(C)C)C(=O)O)c(C)c3)c2)c(C)cc1Cl,IC50,[1],12 nM
COC(=O)[C@@H](CCN(C)C)N(C)C(=O)c1c(C)cc(-c2cccc(NS(=O)(=O)c3cc(C)c(Cl)cc3C)c2)cc1C,Activity,[7],67%
Cc1cc(S(=O)(=O)Nc2cccc(-c3cc(C)c(C(=O)N[C@@H](CCN)C(=O)O)c(C)c3)c2)c(C)cc1Cl,IC50,[1],2.1 nM
CCCCCCCCc1ccc(CCC(N)(CO)CO)cc1 [FINGOLIMOD],MST,[18],38 days
same,MST,[19],>68.5 days
COC(=O)[C@H](CCN(C)C)NC(=O)c1c(C)cc(-c2cccc(NS(=O)(=O)c3cc(C)c(Cl)cc3C)c2)cc1C,Activity,[2],15%
same,Activity,[20],24%
CO[C@H]1C[C@@H]2CC[C@@H](C)[C@@](O)(O2)C(=O)C(=O)N2CCCC[C@H]2C(=O)O[C@H]([C@H](C)C[C@@H]2CC[C@@H](OCCO)[C@H](OC)C2)CC(=O)[C@H](C)/C=C(\C)[C@@H](O)[C@@H](OC)C(=O)[C@H](C)C[C@H](C)/C=C/C=C/C=C/1C [EVEROLIMUS],MST,[21],7 days
Cc1cc(S(=O)(=O)Nc2cccc(-c3cc(C)c(C(=O)N(C)[C@H](CCN(C)C)C(=O)O)c(C)c3)c2)c(C)cc1Cl,IC50,[1],20 nM
Cc1cc(S(=O)(=O)Nc2cccc(-c3cc(C)c(C(=O)N[C@H]4CCNC4=O)c(C)c3)c2)c(C)cc1Cl,Activity,[22],inactive
Cc1cc(S(=O)(=O)Nc2cccc(-c3cc(C)c(C(=O)N(C)[C@@H](C)C(=O)O)c(C)c3)c2)c(C)cc1Cl,Activity,[23],19%
same,IC50,[1],6.1 nM
